{
  "source": "PubChem BioAssay AID624467",
  "about": "(The Scripps Research Institute Molecular Screening Center, 2012)",
  "note": "Out of some 360,000 compounds screened, about 3,600 (1%) were called active. For the sample, actives were picked, then their nearest neighbours and some compounds at random. A number with no mark means an inactive call.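 The calls were made as follows: active = activation above the mean activation of all test compounds in the run plus 3 SD (cut at about 38% in these data); inactive = the rest.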",
  "data": [
    {"molecular_target": "Trace amine-associated receptor 1 (Homo sapiens) (UniProt Q96RJ0)", "sequence (Q96RJ0 whole entry, looked up)": "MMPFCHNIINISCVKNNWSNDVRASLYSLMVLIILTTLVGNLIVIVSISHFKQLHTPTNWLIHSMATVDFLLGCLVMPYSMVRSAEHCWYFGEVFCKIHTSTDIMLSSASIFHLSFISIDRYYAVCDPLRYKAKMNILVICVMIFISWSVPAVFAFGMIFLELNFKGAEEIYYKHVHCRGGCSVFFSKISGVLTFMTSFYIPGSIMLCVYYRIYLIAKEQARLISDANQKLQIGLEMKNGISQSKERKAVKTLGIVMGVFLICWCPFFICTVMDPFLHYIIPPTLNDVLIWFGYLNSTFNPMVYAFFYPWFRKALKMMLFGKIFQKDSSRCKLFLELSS", "experiment": "human TAAR1 agonists, primary screen, Fluo-8 calcium fluorescence, CHO RD-HGA16 cells (AID 624467)", "details": "CHO RD-HGA16 TAAR1, Fluo-8 calcium fluorescence; at 3 µM; active compounds read high", "method_in_brief": "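Benchmarks: low control DMSO, high control PEA (EC100); System: CHO RD-HGA16 cells carrying human TAAR1 plus Gα16; Detection: Fluo-8 fluorescence, 5 s baseline then 140 s kinetic read; Schedule: 17-24 h plating, Fluo-8 75 min 37 °C, 30 min RT; Read-out basis: % activation from peak over basal fluorescence ratio, DMSO-to-PEA scaled.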", "values": [
      {"smiles": "CC(Cc1ccccc1)NCCC(c1ccccc1)c1ccccc1", "note": "(stereo not given)", "activation": "44.2% (active)"},
      {"smiles": "CCOP(=O)(OCC)C(NC(=O)NC)C(N)=O", "note": "(stereo not given)", "activation": "1.74%"},
      {"smiles": "CCN(CC)C(=O)[C@@H]1C=C2c3cccc4[nH]c(Br)c(c34)C[C@H]2N(C)C1", "activation": "0.25%"},
      {"smiles": "CC(=O)Nc1ccc(C(=O)C(Cc2ccccc2)N(C)C)cc1", "note": "(stereo not given)", "activation": "5.99%"},
      {"smiles": "c1ccc2sc(N3CCNCC3)nc2c1", "activation": "10.3%"},
      {"smiles": "NCC(O)c1ccc(O)cc1", "note": "(stereo not given)", "activation": "80.5% (active)"},
      {"smiles": "O=C1CC(=O)N(Cc2ccccc2)C(=O)N1CCCCCCN1C(=O)CC(=O)N(Cc2ccccc2)C1=O", "activation": "1.5%"},
      {"smiles": "CCCCC(=O)N/N=C/c1c(O)n(CC)c(=S)n(CC)c1=O", "activation": "115% (active)"},
      {"smiles": "O=c1[nH]c2ccccc2n1C1CCN(C(c2ccccc2)c2nnnn2Cc2ccccc2)CC1", "note": "(stereo not given)", "activation": "10.1%"},
      {"smiles": "c1cc2c(cc1CCNC1CCCCCC1)OCO2", "activation": "4.36%"},
      {"smiles": "CCN(CC)C(=O)c1ccc(NC(=O)c2cc(-n3cnnc3)ccc2Cl)cc1", "activation": "8.2%"},
      {"smiles": "CCC(=NCCc1ccccc1)c1c(O)n(C2CCCCC2)c(=O)[nH]c1=O", "activation": "82.8% (active)"},
      {"smiles": "O=c1[nH]c(=O)n(CCc2ccccc2)c(O)c1/C=N/N1CCOCC1", "activation": "7.45%"},
      {"smiles": "COc1ccc(-c2nn(CCC#N)cc2C(=O)O)cc1", "activation": "0.78%"},
      {"smiles": "COc1ccc(NC(=O)N2CCC3(CC2)OCCO3)c(OC)c1", "activation": "4.78%"},
      {"smiles": "CC(=NCc1ccc2c(c1)OCO2)c1c(O)[nH]c(=O)[nH]c1=O", "activation": "4.1%"},
      {"smiles": "CCN1CC2C3CCC(C)(O3)C2C1", "note": "(stereo not given)", "activation": "1.68%"},
      {"smiles": "COc1cc(OC)cc(C(=O)NCCN2CCC3(CC2)C(=O)NCN3c2ccccc2)c1", "activation": "0.43%"},
      {"smiles": "CC(C)CN1Cc2cc(N3CCCCC3)ccc2-n2nncc2C1", "activation": "-1.61%"},
      {"smiles": "CNC(=S)N/N=C1\\C2CN3CCN(C2)CC1(c1ccccc1)C3", "activation": "2.42%"},
      {"smiles": "COc1cc(C(=O)N2Cc3ccc(Br)cc3-n3nncc3C2)cc(OC)c1OC", "activation": "1.8%"},
      {"smiles": "COc1ccc(CNCCc2ccc3c(c2)OCO3)c(OC)c1OC", "activation": "2.45%"},
      {"smiles": "COc1ccc(CNCCc2c[nH]c3ccccc23)cc1OC", "activation": "1.21%"},
      {"smiles": "O=c1[nH]c2ccccc2n1C1CCN(C(c2ccnc3ccccc23)c2nnnn2Cc2ccccc2)CC1", "note": "(stereo not given)", "activation": "40.5% (active)"},
      {"smiles": "Clc1ccc([C@@H]2CC3CCC2N3)cn1", "note": "(stereo not given in full)", "activation": "0.89%"},
      {"smiles": "CC(=NC1CCN(Cc2ccccc2)CC1)c1c(O)n(C)c(=O)n(C)c1=O", "activation": "-0.62%"},
      {"smiles": "OC(CNC1CCCCC1)c1ccccc1", "note": "(stereo not given)", "activation": "0.51%"},
      {"smiles": "CS(=O)(=O)N1CCC2CCNC2C1", "note": "(stereo not given)", "activation": "2.13%"},
      {"smiles": "CCC(C)NC1(c2ccccc2)CCCCC1", "note": "(stereo not given)", "activation": "3.45%"},
      {"smiles": "Cc1cccc(N2C(=O)NC(=O)/C(=C\\c3cnn(-c4ccccc4)c3)C2=O)c1", "activation": "44.9% (active)"},
      {"smiles": "CC(Cc1ccccc1)NC=O", "note": "(stereo not given)", "activation": "68.4% (active)"},
      {"smiles": "O=C(N/N=C/c1c(O)n(C2CC2)c(=S)[nH]c1=O)c1ccccc1Cl", "activation": "-1.25%"},
      {"smiles": "COC(=O)COc1cc(C)cc2oc(=O)c3c(c12)CCCC3", "activation": "15.7%"},
      {"smiles": "C[N+]12CN3CN(CN(C3)C1)C2", "activation": "4.95%"},
      {"smiles": "S=C(NCCc1ccccc1)N1Cc2cc(N3CCOCC3)ccc2-n2nncc2C1", "activation": "25.3%"},
      {"smiles": "Cc1ccc(CN2CCCC(C(=O)c3ccc4c(c3)OCO4)C2)cc1C", "note": "(stereo not given)", "activation": "5.3%"},
      {"smiles": "O=S(=O)(c1ccccc1)N1CCC2CCNC2C1", "note": "(stereo not given)", "activation": "2.18%"},
      {"smiles": "Brc1ccc2c(c1)CNCc1cnnn1-2", "activation": "2.44%"},
      {"smiles": "Cc1ccc2c(c1)=C/C(=C\\c1c(O)[nH]c(=O)[nH]c1=O)C(=O)N=2", "activation": "0.28%"},
      {"smiles": "Cn1c(O)c(C=NCCCC(=O)O)c(=O)n(C)c1=O", "activation": "1.16%"},
      {"smiles": "CCCCCCN=C(CC)c1c(O)n(CCCC)c(=O)[nH]c1=O", "activation": "18.9%"},
      {"smiles": "c1ccc(CCNC2CCCCCC2)cc1", "activation": "87.1% (active)"},
      {"smiles": "CC12CN3CC(C)(CN(C1)C3c1cccs1)C2", "note": "(stereo not given)", "activation": "8.25%"},
      {"smiles": "CCCCC(=O)N/N=C/c1c(O)n(CCC2=CCCCC2)c(=O)[nH]c1=O", "activation": "3.56%"},
      {"smiles": "C[C@]12CCC3C(CC[C@H]4[C@H](O)[C@H](O)CC[C@]34C)C1CCC2=O", "note": "(stereo not given in full)", "activation": "4.54%"},
      {"smiles": "Clc1ccc2nc3c(c(-c4ccccc4)c2c1)CNCC3", "activation": "55% (active)"},
      {"smiles": "CCC(=O)OC(Cc1ccccc1)(c1ccccc1)C(C)CN(C)C", "note": "(stereo not given)", "activation": "1.23%"},
      {"smiles": "O=c1c2ccccc2nc(/C=C/c2ccco2)n1-c1ccccc1O", "activation": "0.46%"},
      {"smiles": "COc1ccc2c(c1)[C@@]13CCCCC1[C@@H](C2)NCC3", "note": "(stereo not given in full)", "activation": "4.44%"},
      {"smiles": "COc1ccc(Br)cc1CNCCc1cccc(Cl)c1", "activation": "49.1% (active)"},
      {"smiles": "CCOc1cccc(=NC2CCCCC2)c2c(C)[nH]c(C)c12", "activation": "2.88%"},
      {"smiles": "c1ccc(C(CN2CCCCC2)c2ccccc2)cc1", "activation": "5.89%"},
      {"smiles": "O=C1NC(=O)N(Cc2ccco2)C(=O)/C1=C\\c1ccc(-c2ccc(F)cc2)o1", "activation": "51.8% (active)"},
      {"smiles": "Cc1cc(N2CCNC[C@@H]2C)ccc1N1CC[C@H](O)C1", "activation": "0.68%"},
      {"smiles": "COc1ccc(-n2nnnc2C(c2cccc3ccccc23)N2CCC(n3c(=O)[nH]c4ccccc43)CC2)cc1", "note": "(stereo not given)", "activation": "3.04%"},
      {"smiles": "CC(=O)c1c(O)n(C2CCCCCC2)c(=O)[nH]c1=O", "activation": "2.62%"},
      {"smiles": "CC(CC(C#N)(c1ccccc1)c1ccccc1)N1CCCCC1", "note": "(stereo not given)", "activation": "1.72%"},
      {"smiles": "CCOC(=O)C1SC2(C(F)(F)C(F)F)CC1(O)c1c(c(OC)c3occc3c1OC)O2", "note": "(stereo not given)", "activation": "2.66%"},
      {"smiles": "O=C(CN1CCCC1=O)NCCc1ccccc1", "activation": "38.6% (active)"},
      {"smiles": "COc1cccc(OC)c1C(=O)NC(=S)N1C[C@H]2C[C@H](C1)c1cccc(=O)n1C2", "activation": "4.06%"}
    ]}
  ]
}
